From ChEMBL document CHEMBL1799918, “Growth inhibitory activities of oxyprenylated and non-prenylated naturally occurring phenylpropanoids in cancer cell lines” (Bioorg Med Chem Lett, 2011)

Tests used:
[1] = tested on: PC-3; test: Cytotoxicity against human PC3 cells after 72 hrs by MTT assay; assay type: functional, cell-based; settings: PC-3, 72 h
Outline: (§1)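 MTT colorimetric assay on human cancer cell lines; IC50 growth inhibitory concentration determined in vitro for each compound.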

[2] = tested on: SK-MEL-28; test: Cytotoxicity against human SK-MEL-28 cells after 72 hrs by MTT assay; assay type: functional, cell-based; settings: SK-MEL-28, 72 h; outline: as §1
[3] = tested on: LoVo; test: Cytotoxicity against human LoVo cells after 72 hrs by MTT assay; assay type: functional, cell-based; outline: as §1
[4] = tested on: A549; test: Cytotoxicity against human A549 cells after 72 hrs by MTT assay; assay type: functional, cell-based; settings: A549, 72 h; outline: as §1
[5] = Cytotoxicity against human OE21 cells after 72 hrs by MTT assay; assay type: functional, cell-based; settings: OE21, 72 h; outline: as §1
[6] = Cytotoxicity against human U373 cells after 72 hrs by MTT assay; assay type: functional, cell-based, U-373MG ATCC; settings: U373 MG; outline: as §1
[7] = Cytotoxicity against human U373 cells assessed as growth inhibition at MTT assay-related IC50 by quantitative video microscopy relative to control; assay type: functional, U-373MG ATCC
[8] = Induction of human U373 cell death assessed as morphological changes at MTT assay-related IC50 after 72 hrs by quantitative video microscopy; assay type: functional, U-373MG ATCC
[9] = Cytostatic activity against human U373 cells assessed as growth inhibition at MTT assay-related IC50 by quantitative video microscopy relative to control; assay type: functional, U-373MG ATCC

**Q.** Which IC50 [1] does the source give for `COc1cc(/C=C/C(=O)O)ccc1OCC=C(C)C` [BOROPINIC ACID] here?
**A.** > 100 µM

**Q.** And the IC50 [2]?
**A.** > 100 µM

**Q.** And the IC50 [3]?
**A.** > 100 µM

**Q.** What about the IC50 [4] of the same compound?
**A.** > 100 µM

**Q.** What about the IC50 [5] of the same compound?
**A.** > 100 µM

**Q.** And the IC50 [6]?
**A.** > 100 µM

**Q.** With `COc1cc(/C=C/C=O)cc(OC)c1OCC=C(C)C` as the compound, how does the IC50 [1] read?
**A.** 28 µM

**Q.** And the “growth inhibition (GI)” value [7]?
**A.** 90%

**Q.** And the IC50 [2]?
**A.** 32 µM

**Q.** What about the IC50 [3] of the same compound?
**A.** 31 µM

**Q.** What about the Activity [8] of the same compound?
**A.** 100%

**Q.** What about the IC50 [4] of the same compound?
**A.** 68 µM

**Q.** And the IC50 [5]?
**A.** 29 µM

**Q.** And the IC50 [6]?
**A.** 30 µM

**Q.** For `CC(C)=CCC/C(C)=C/CC/C(C)=C/COc1ccc2ccc(=O)oc2c1` [UMBELLIPRENIN], which IC50 [1] is on record?
**A.** 75 µM

**Q.** What about the “growth inhibition (GI)” value [7] of the same compound?
**A.** 90%

**Q.** What about the IC50 [2] of the same compound?
**A.** 66 µM

**Q.** And the IC50 [3]?
**A.** 50 µM

**Q.** What about the Activity [8] of the same compound?
**A.** 40%

**Q.** What about the IC50 [4] of the same compound?
**A.** 71 µM

**Q.** And the IC50 [5]?
**A.** 30 µM

**Q.** What about the IC50 [6] of the same compound?
**A.** 72 µM

**Q.** With `O=C(O)c1ccc(O)cc1` [PARABEN] as the compound, how does the IC50 [1] read?
**A.** > 100 µM

**Q.** And the IC50 [2]?
**A.** > 100 µM

**Q.** What about the IC50 [3] of the same compound?
**A.** 94 µM

**Q.** And the IC50 [4]?
**A.** > 100 µM

**Q.** And the IC50 [5]?
**A.** 71 µM

**Q.** What about the IC50 [6] of the same compound?
**A.** > 100 µM

**Q.** Which results are given for `CC(C)=CCOc1ccc2ccc(=O)oc2c1O`?
**A.** IC50 [1]: > 100 µM; IC50 [2]: > 100 µM; IC50 [3]: 92 µM; IC50 [4]: > 100 µM; IC50 [5]: > 100 µM; IC50 [6]: > 100 µM

**Q.** For `O=C(O)/C=C/c1ccc(O)cc1` [COUMARIC ACID], which IC50 [1] is on record?
**A.** > 100 µM

**Q.** What about the IC50 [2] of the same compound?
**A.** > 100 µM

**Q.** And the IC50 [3]?
**A.** 82 µM

**Q.** What about the IC50 [4] of the same compound?
**A.** > 100 µM

**Q.** What about the IC50 [5] of the same compound?
**A.** 66 µM

**Q.** And the IC50 [6]?
**A.** > 100 µM

**Q.** What does the source list for `CC(=O)c1ccc(OC/C=C(\C)CCC=C(C)C)cc1O`?
**A.** IC50 [1]: 27 µM; growth inhibition (GI) [7]: 80%; IC50 [2]: 44 µM; IC50 [3]: 38 µM; Activity [8]: 17%; IC50 [4]: 51 µM; IC50 [5]: 37 µM; IC50 [6]: 48 µM

**Q.** Which results are given for `CC(=O)c1c(O)cc(OC/C=C(\C)CCC=C(C)C)cc1O`?
**A.** IC50 [1]: 48 µM; growth inhibition (GI) [7]: 80%; IC50 [2]: 40 µM; IC50 [3]: 35 µM; Activity [8]: 15%; IC50 [4]: 34 µM; IC50 [5]: 34 µM; IC50 [6]: 29 µM

**Q.** With `CC(C)=CCOc1ccc2ccc(=O)oc2c1` [7-PRENYLOXYCOUMARIN] as the compound, how does the IC50 [1] read?
**A.** > 100 µM

**Q.** What about the IC50 [2] of the same compound?
**A.** > 100 µM

**Q.** What about the IC50 [3] of the same compound?
**A.** 82 µM

**Q.** And the IC50 [4]?
**A.** > 100 µM

**Q.** And the IC50 [5]?
**A.** 79 µM

**Q.** What about the IC50 [6] of the same compound?
**A.** > 100 µM

**Q.** With `O=c1ccc2ccc(O)cc2o1` [UMBELLIFERONE] as the compound, how does the IC50 [1] read?
**A.** > 100 µM

**Q.** What about the IC50 [2] of the same compound?
**A.** > 100 µM

**Q.** And the IC50 [3]?
**A.** 97 µM

**Q.** What about the IC50 [4] of the same compound?
**A.** > 100 µM

**Q.** What about the IC50 [5] of the same compound?
**A.** 33 µM

**Q.** And the IC50 [6]?
**A.** > 100 µM

**Q.** For `COc1cc(/C=C/C(=O)O)ccc1OC/C=C(\C)CCC=C(C)C`, which IC50 [1] is on record?
**A.** > 100 µM

**Q.** What about the IC50 [2] of the same compound?
**A.** > 100 µM

**Q.** What about the IC50 [3] of the same compound?
**A.** > 100 µM

**Q.** And the IC50 [4]?
**A.** > 100 µM

**Q.** And the IC50 [5]?
**A.** > 100 µM

**Q.** What about the IC50 [6] of the same compound?
**A.** > 100 µM

**Q.** With `O=C(/C=C/c1ccccc1)c1ccc(O)cc1O` [2',4'-DIHYDROXYCHALCONE] as the compound, how does the IC50 [1] read?
**A.** > 100 µM

**Q.** What about the IC50 [2] of the same compound?
**A.** 75 µM

**Q.** What about the IC50 [3] of the same compound?
**A.** 81 µM

**Q.** And the IC50 [4]?
**A.** > 100 µM

**Q.** What about the IC50 [5] of the same compound?
**A.** 49 µM

**Q.** And the IC50 [6]?
**A.** > 100 µM

**Q.** For `COc1cc(/C=C/CO)cc(OC)c1OCC=C(C)C`, which IC50 [1] is on record?
**A.** > 100 µM

**Q.** And the IC50 [2]?
**A.** > 100 µM

**Q.** What about the IC50 [3] of the same compound?
**A.** > 100 µM

**Q.** What about the IC50 [4] of the same compound?
**A.** > 100 µM

**Q.** And the IC50 [5]?
**A.** > 100 µM

**Q.** And the IC50 [6]?
**A.** > 100 µM

**Q.** With `CC(C)=CCC/C(C)=C/COc1ccc(/C=C/C(=O)O)cc1` as the compound, how does the IC50 [1] read?
**A.** > 100 µM

**Q.** And the IC50 [2]?
**A.** > 100 µM

**Q.** What about the IC50 [3] of the same compound?
**A.** > 100 µM

**Q.** What about the IC50 [4] of the same compound?
**A.** > 100 µM

**Q.** And the IC50 [5]?
**A.** > 100 µM

**Q.** What about the IC50 [6] of the same compound?
**A.** > 100 µM

**Q.** What does the source list for `O=C(/C=C/c1ccc(O)cc1)c1ccc(O)cc1O` [ISOLIQUIRITIGENIN]?
**A.** IC50 [1]: 99 µM; IC50 [2]: 75 µM; IC50 [3]: 57 µM; Activity [8]: 7%; growth inhibition (GI) [9]: 60%; IC50 [4]: 85 µM; IC50 [5]: 48 µM; IC50 [6]: 68 µM

**Q.** Which results are given for `CC(=O)c1c(O)cc(O)cc1O` [2,4,6-TRIHYDROXYACETOPHENONE]?
**A.** IC50 [1]: > 100 µM; IC50 [2]: > 100 µM; IC50 [3]: 90 µM; IC50 [4]: 100 µM; IC50 [5]: 42 µM; IC50 [6]: > 100 µM

**Q.** For `COc1cc(C(=O)O)ccc1OCC=C(C)C`, which IC50 [1] is on record?
**A.** > 100 µM

**Q.** What about the IC50 [2] of the same compound?
**A.** > 100 µM

**Q.** What about the IC50 [3] of the same compound?
**A.** > 100 µM

**Q.** What about the IC50 [4] of the same compound?
**A.** > 100 µM

**Q.** And the IC50 [5]?
**A.** > 100 µM

**Q.** What about the IC50 [6] of the same compound?
**A.** > 100 µM

**Q.** For `COc1cc(/C=C/C=O)ccc1OC/C=C(\C)CCC=C(C)C`, which IC50 [1] is on record?
**A.** 24 µM

**Q.** And the “growth inhibition (GI)” value [7]?
**A.** 80%

**Q.** What about the IC50 [2] of the same compound?
**A.** 28 µM

**Q.** What about the IC50 [3] of the same compound?
**A.** 12 µM

**Q.** What about the Activity [8] of the same compound?
**A.** 26%

**Q.** What about the IC50 [4] of the same compound?
**A.** 5 µM

**Q.** What about the IC50 [5] of the same compound?
**A.** 34 µM

**Q.** What about the IC50 [6] of the same compound?
**A.** 7 µM

**Q.** With `CC(C)=CCOc1ccc(C(=O)/C=C/c2ccccc2)c(O)c1` [CORDOIN] as the compound, how does the IC50 [1] read?
**A.** 71 µM

**Q.** What about the “growth inhibition (GI)” value [7] of the same compound?
**A.** 95%

**Q.** And the IC50 [2]?
**A.** 81 µM

**Q.** And the IC50 [3]?
**A.** 58 µM

**Q.** What about the Activity [8] of the same compound?
**A.** 88%

**Q.** What about the IC50 [4] of the same compound?
**A.** 54 µM

**Q.** What about the IC50 [5] of the same compound?
**A.** 39 µM

**Q.** What about the IC50 [6] of the same compound?
**A.** 53 µM
